Source: ChEMBL document CHEMBL1145734, “A study on the synthesis of antiangiogenic (+)-coronarin A and congeners from (+)-sclareolide” (Bioorg Med Chem Lett, 2003)
In brackets after ≈: the same amount, converted by molar mass.

Each molecule was assayed on HUVEC (assay: Growth inhibitory activity against human umbilical vein endothelial cells (HUVEC) proliferation using MTT colorimetric method).
Type: functional, cell-based
Outline: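 HUVEC seeded at 10,000 cells/well in growth-factor-containing EGM-2 and left 4 h to adhere. Compounds diluted in medium were added, followed by 72 h incubation at 37 in humidified 5% CO2. Viability was read by MTT colorimetric assay. IC50 came from nonlinear regression.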

`CC1(C)CCC[C@]2(C)[C@H]3CC(=O)O[C@]3(C)CC[C@@H]12` and `C=C[C@](C)(O)CC[C@@H]1[C@@]2(C)CCCC(C)(C)[C@@H]2CC[C@@]1(C)O` [SCLAREOL] cannot be ordered by IC50: > 50 µg/mL for the first, > 50 µg/mL for the second.

`C=C1[C@H](O[Si](C)(C)C(C)(C)C)C[C@H]2C(C)(C)CCC[C@]2(C)[C@H]1/C=C/c1ccoc1` and `C=C1[C@@H](O[Si](C)(C)C(C)(C)C)C[C@H]2C(C)(C)CCC[C@]2(C)[C@H]1/C=C/c1ccoc1` cannot be ordered by IC50: > 50 µg/mL for the first, > 50 µg/mL for the second.

First: C=C1[C@@H](O[Si](C)(C)C(C)(C)C)C[C@H]2C(C)(C)CCC[C@]2(C)[C@H]1C[C@@H](O)c1ccoc1
Second: C=C1[C@@H](O[Si](C)(C)C(C)(C)C)C[C@H]2C(C)(C)CCC[C@]2(C)[C@H]1C[C@H](O)c1ccoc1
The IC50 of the first is 2.1-fold lower: 3.76 µg/mL (≈ 8.69 µM) for the first, 7.71 µg/mL (≈ 17.8 µM) for the second.

Compared with `C=C1[C@@H](O)C[C@H]2C(C)(C)CCC[C@]2(C)[C@H]1C[C@@H](O)c1ccoc1`, `C=C1[C@@H](O)C[C@H]2C(C)(C)CCC[C@]2(C)[C@H]1C[C@H](O)c1ccoc1` is 2-fold higher in IC50: 15 µg/mL (≈ 47.2 µM) for the first, 29.7 µg/mL (≈ 93.2 µM) for the second.

`C=C1[C@H](O)C[C@H]2C(C)(C)CCC[C@]2(C)[C@H]1/C=C/c1ccoc1` and `C=C1[C@@H](O)C[C@H]2C(C)(C)CCC[C@]2(C)[C@H]1/C=C/c1ccoc1` [CORONARIN A] are within 1.5-fold of each other in IC50: 3.12 µg/mL (≈ 10.4 µM) for the first, 4.22 µg/mL (≈ 14 µM) for the second.

Each molecule was assayed on HUVEC (assay: Percentage inhibition against growth factor induced tube formation by human umbilical vein endothelial cells (HUVEC) at 10 ug/mL concentration).
Type: functional
Outline: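 HUVEC plated at 5000 cells/well on solidified Matrigel and incubated 16 h at 37 in humidified 5% CO2, with compound at 10 μg/mL, in triplicate. Cells were then stained with toluidine blue in 4% paraformaldehyde and photographed. A blinded observer counted tube branches per well. Inhibition was expressed relative to untreated control.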

First: C=C1[C@H](O[Si](C)(C)C(C)(C)C)C[C@H]2C(C)(C)CCC[C@]2(C)[C@H]1/C=C/c1ccoc1
Second: C=C1[C@@H](O[Si](C)(C)C(C)(C)C)C[C@H]2C(C)(C)CCC[C@]2(C)[C@H]1/C=C/c1ccoc1
The inhibition at 10 µg/mL of the first is lower: 5% for the first, 22% for the second.

First: C=C1[C@@H](O[Si](C)(C)C(C)(C)C)C[C@H]2C(C)(C)CCC[C@]2(C)[C@H]1C[C@@H](O)c1ccoc1
Second: C=C1[C@@H](O[Si](C)(C)C(C)(C)C)C[C@H]2C(C)(C)CCC[C@]2(C)[C@H]1C[C@H](O)c1ccoc1
The inhibition at 10 µg/mL of the first is lower: 10% for the first, 20% for the second.

Compared with `C=C1[C@@H](O)C[C@H]2C(C)(C)CCC[C@]2(C)[C@H]1C[C@@H](O)c1ccoc1`, `C=C1[C@@H](O)C[C@H]2C(C)(C)CCC[C@]2(C)[C@H]1C[C@H](O)c1ccoc1` is higher in inhibition at 10 µg/mL: 0% for the first, 10% for the second.

Going from `C=C1[C@H](O)C[C@H]2C(C)(C)CCC[C@]2(C)[C@H]1/C=C/c1ccoc1` to `C=C1[C@@H](O)C[C@H]2C(C)(C)CCC[C@]2(C)[C@H]1/C=C/c1ccoc1` [CORONARIN A], the inhibition at 10 µg/mL falls from 90% to 55%.
